Data set [1] concerns pooled human liver microsomes. Nature of the data set: EFV analogue metabolism by pooled human liver microsomes. The format is in vitro ADME. Particulars: 2 mg/mL HLM, 10 μM analogue, NADPH regenerating system, 60 min, uHPLC-MS/MS. Put shortly: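 Pooled human liver microsomes were incubated with test compound and an NADPH regenerating system. Oxidative products (monooxygenated or N-dealkylated) were profiled by uHPLC–MS/MS and assigned by m/z, retention time and fragment ions.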
A general note: Microsomes from liver hold many membrane-bound enzymes, among them those of drug oxidation.

In data set [2] the target is T1, CYP2B6 (Homo sapiens, UniProt P20813).
T1 sequence (P20813 1-491): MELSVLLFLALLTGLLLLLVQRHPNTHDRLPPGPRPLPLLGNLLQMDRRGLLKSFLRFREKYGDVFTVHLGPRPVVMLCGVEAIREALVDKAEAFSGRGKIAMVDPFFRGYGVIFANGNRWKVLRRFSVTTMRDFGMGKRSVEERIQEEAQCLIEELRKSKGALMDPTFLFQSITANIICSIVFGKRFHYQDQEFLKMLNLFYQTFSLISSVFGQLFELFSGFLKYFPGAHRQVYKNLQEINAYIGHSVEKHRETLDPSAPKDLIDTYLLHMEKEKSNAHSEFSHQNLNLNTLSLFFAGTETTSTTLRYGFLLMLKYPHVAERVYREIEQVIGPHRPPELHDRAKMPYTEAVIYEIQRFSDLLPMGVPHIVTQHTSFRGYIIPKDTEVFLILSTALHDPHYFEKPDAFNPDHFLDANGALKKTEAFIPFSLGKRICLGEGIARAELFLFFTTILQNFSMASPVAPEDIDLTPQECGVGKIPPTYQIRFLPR
Nature of the data set: Substrate depletion kinetics with CYP2B6. In kind it is in vitro ADME. Put shortly:
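cDNA-expressed CYP2B6 (insect microsomes, 10 nM) was incubated with substrate at 37 °C in 100 mM potassium phosphate. After NADPH regenerating system was added, aliquots at 0, 2, 5, 10, 20 and 30 min were quenched in equal-volume acetonitrile with fluorinated internal standard. Depletion was measured by uHPLC–MS/MS, giving Km, kdep max and Vmax. Mean ± SD, three replicate experiments in duplicate.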

Data set [3] addresses T1, CYP2B6. The experiment in a line: Inhibition of CYP2B6 bupropion hydroxylase activity. The format is biochemical. Particulars: 10 μM compound, 40 μM bupropion, CYP2B6 50 nM, 10 min, 37 °C. Put shortly: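 Enzyme was cDNA-expressed CYP2B6 in insect microsomes, incubated with bupropion and test compound in 100 mM potassium phosphate buffer. Hydroxybupropion was quantified by uHPLC–MS/MS and expressed as a percentage of a vehicle control (no test compound). Mean ± SD of three replicate experiments run in duplicate; significance was tested against vehicle.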

We go through 5 molecules from article PMC4191608 (ACS Medicinal Chemistry Letters, 2014).

As to `CCCC#CC1(C(F)(F)F)OC(=O)Nc2ccc(Cl)cc21` (racemic) [analogue 4, rac 6-Chloro-1,4-dihydro-4-(1-pentynyl)-4-(trifluoromethyl)-2H-3,1-benzoxazin-2-one], in data set [1], the “Metabolites detected from incubation with human liver microsomes” value (from here on “Metabolites detected from incubation”) was “Monooxygenated metabolites”. For the same molecule, at CYP2B6 [2], the “fold increase in Km relative to EFV” value is reported as 2 fold.
With `COc1ccc(C(=O)Nc2ccc(Cl)cc2C(O)(C#CC2CC2)C(F)(F)F)cc1` (racemic) [analogue 7, rac N-[4-Chloro-2-[3-cyclopropyl-1-hydroxy-1-(trifluoromethyl)-2-propynyl]phenyl]-4-methoxybenzamide], the “Metabolites detected from incubation” value in data set [1] was “No metabolites”. On CYP2B6 [3], the “inhibition of CYP2B6 hydroxybupropion formation (in words)” value is “unable to inhibit hydroxybupropion formation”.
Turning to `O=C1Nc2ccc(Cl)cc2[C@@](C#CC2CC2)(C(F)(F)F)O1` [EFV, efavirenz, reference compound], the “decrease in hydroxybupropion formation compared to vehicle control” value on CYP2B6 [3] is given as 93%.
Turning to `O=C1Nc2ccc(Cl)cc2[C@@](/C=C/C2CC2)(C(F)(F)F)O1` [analogue 3, (E)-Dihydroefavirenz], the “Metabolites detected from incubation” value in data set [1] was “Monooxygenated metabolites”. For the same molecule, the “fold decrease in Km between EFV and analogue” value at CYP2B6 [2] (relative to EFV) is given as 2 fold.
Turning to `FC(F)(F)[C@@]1(C#CC2CC2)OCNc2ccc(Cl)cc21` [analogue 8, (4S)-6-Chloro-4-(2-cyclopropylethynyl)-1,4-dihydro-4-(trifluoromethyl)-2H-3,1-benzoxazine], the “Metabolites detected from incubation” value in data set [1] is given as “Monooxygenated metabolites”.
